Data as given in ChEMBL document CHEMBL1811796, “Requirements for mammalian carboxylesterase inhibition by substituted ethane-1,2-diones” (Bioorg Med Chem, 2011).
The source made the active and inactive calls. The calls are words filed in the database; no cut-off is given here.

Legend:
Liver carboxylesterase 1 [1] = target: T1, Liver carboxylesterase 1 (Homo sapiens, UniProt P23141); assay: Inhibition of human liver carboxylesterase1 using o-nitrophenyl acetate as substrate after 5 mins by spectrophotometry
T1 sequence (P23141 whole entry): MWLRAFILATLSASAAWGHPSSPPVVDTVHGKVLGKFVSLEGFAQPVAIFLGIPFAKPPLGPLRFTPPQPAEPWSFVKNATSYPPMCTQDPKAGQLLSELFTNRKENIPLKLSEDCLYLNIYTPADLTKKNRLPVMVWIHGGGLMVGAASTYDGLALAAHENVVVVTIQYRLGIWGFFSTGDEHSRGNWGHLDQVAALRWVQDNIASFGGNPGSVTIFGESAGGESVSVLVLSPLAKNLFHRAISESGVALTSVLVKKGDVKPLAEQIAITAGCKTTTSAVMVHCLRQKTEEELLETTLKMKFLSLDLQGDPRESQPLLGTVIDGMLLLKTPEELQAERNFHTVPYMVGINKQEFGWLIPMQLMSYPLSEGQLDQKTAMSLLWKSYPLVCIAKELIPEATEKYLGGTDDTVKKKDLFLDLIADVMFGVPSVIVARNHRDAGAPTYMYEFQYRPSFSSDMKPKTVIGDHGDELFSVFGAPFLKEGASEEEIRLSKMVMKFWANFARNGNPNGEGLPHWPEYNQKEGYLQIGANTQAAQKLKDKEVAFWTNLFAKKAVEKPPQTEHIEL
Method in brief: (§1)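 hCE1 and rabbit liver CE were purified from baculovirus-infected Spodoptera frugiperda cells, with 3 mM o-nitrophenyl acetate as substrate. A4₂₀ was read every 15 s for 5 min versus no-inhibitor wells. Screening was at 100 μM; compounds giving >50% reduction were rescreened from 1 pM to 100 μM. Ki came from fitting a partial-inhibition (α, β) model.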

Cocaine esterase [2] = target: T2, Cocaine esterase (Homo sapiens, UniProt O00748); assay: Inhibition of human intestinal carboxylesterase using o-nitrophenyl acetate as substrate after 5 mins by spectrophotometry
T2 sequence (O00748 whole entry): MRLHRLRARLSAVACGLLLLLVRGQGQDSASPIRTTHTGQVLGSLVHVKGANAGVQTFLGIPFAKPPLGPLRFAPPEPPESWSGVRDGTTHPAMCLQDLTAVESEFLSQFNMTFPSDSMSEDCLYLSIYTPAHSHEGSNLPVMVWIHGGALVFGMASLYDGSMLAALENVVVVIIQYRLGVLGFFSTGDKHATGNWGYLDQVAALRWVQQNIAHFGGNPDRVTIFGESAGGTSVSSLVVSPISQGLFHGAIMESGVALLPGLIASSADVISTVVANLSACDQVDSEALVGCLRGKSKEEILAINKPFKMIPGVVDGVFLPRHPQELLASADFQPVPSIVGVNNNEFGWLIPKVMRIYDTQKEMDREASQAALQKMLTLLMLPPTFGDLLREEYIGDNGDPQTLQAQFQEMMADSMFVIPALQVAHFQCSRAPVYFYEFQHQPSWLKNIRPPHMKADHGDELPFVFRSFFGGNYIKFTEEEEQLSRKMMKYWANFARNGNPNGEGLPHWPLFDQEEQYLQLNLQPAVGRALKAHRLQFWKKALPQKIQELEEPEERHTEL

Liver carboxylesterase 1 [3] = target: T3, Liver carboxylesterase 1 (Oryctolagus cuniculus, UniProt P12337); assay: Inhibition of rabbit liver carboxylesterase using o-nitrophenyl acetate as substrate after for 5 mins by spectrophotometry; method in brief: as §1
T3 sequence (P12337 whole entry): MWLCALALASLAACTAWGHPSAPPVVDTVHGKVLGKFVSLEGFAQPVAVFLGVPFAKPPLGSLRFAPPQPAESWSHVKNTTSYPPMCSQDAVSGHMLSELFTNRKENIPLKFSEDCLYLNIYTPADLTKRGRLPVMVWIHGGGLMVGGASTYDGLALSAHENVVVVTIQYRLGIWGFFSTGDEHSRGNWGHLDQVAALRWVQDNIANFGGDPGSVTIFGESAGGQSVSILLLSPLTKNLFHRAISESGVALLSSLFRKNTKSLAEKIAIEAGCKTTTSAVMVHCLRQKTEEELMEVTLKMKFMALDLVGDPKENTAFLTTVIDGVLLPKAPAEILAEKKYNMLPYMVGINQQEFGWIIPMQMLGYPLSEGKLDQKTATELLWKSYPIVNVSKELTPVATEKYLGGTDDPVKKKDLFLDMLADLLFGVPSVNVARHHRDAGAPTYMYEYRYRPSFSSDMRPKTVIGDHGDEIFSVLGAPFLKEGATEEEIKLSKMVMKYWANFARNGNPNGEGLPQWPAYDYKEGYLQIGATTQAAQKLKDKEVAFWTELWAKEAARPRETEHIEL

Acetylcholinesterase = Acetylcholinesterase (Homo sapiens, UniProt P22303); assay: Inhibition of human acetylcholinesterase using acetylthiocholine as substrate by spectrophotometry
Acetylcholinesterase, sequence (P22303 whole entry): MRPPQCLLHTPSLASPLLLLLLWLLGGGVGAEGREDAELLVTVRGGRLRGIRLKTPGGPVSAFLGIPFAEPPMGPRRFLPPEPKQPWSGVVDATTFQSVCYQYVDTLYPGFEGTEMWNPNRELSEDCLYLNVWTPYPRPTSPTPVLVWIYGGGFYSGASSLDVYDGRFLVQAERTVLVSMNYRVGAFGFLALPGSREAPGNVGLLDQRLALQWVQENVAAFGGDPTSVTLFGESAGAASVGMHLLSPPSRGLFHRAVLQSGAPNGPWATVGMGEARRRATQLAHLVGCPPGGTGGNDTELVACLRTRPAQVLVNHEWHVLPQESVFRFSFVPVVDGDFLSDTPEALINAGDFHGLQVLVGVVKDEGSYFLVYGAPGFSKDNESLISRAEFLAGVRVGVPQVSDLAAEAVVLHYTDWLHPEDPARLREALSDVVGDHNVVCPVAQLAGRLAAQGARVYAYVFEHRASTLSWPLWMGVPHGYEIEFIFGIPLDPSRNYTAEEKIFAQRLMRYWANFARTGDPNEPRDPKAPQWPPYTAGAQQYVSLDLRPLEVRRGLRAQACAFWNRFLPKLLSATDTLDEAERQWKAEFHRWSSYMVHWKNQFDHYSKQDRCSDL
Method in brief: (§2)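 Human AChE and BChE were commercial enzymes. Substrate was 1 mM acetylthiocholine for AChE and 1 mM butyrylthiocholine for BChE.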

Cholinesterase = Cholinesterase (Homo sapiens, UniProt P06276); assay: Inhibition of human butyrylcholinesterase using butyrylthiocholine as substrate by spectrophotometry; method in brief: as §2
Cholinesterase, sequence (P06276 whole entry): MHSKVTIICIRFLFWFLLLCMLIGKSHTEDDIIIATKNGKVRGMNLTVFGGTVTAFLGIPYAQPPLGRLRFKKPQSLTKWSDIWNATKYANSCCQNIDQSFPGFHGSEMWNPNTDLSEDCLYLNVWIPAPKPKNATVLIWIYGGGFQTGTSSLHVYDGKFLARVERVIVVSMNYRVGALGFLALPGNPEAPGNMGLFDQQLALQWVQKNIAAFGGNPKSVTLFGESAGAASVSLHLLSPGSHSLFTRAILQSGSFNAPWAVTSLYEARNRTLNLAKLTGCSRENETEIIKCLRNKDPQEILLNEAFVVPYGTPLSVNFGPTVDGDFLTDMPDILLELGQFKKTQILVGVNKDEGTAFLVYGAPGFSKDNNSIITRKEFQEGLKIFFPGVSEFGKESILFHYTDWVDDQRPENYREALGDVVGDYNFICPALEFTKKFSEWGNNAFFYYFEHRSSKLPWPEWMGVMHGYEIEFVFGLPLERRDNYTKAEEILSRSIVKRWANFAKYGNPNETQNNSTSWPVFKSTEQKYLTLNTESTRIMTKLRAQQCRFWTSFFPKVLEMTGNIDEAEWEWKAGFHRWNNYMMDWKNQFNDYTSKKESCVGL

[4] = Cytotoxicity against human U373MG cells expressing human intestinal carboxylesterase after 4 days in drug free medium by coulter counter; type: functional, cell-based, U-373MG ATCC; conditions: U373 MG, 96 h
[5] = Cytotoxicity against human U373MG cells expressing human intestinal carboxylesterase after 4 days in drug free medium by coulter counter in presence of CPT-11; type: functional, cell-based, U-373MG ATCC; conditions: U373 MG, 96 h
Method in brief: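 U373MG cells stably expressing hiCE, seeded at 50,000 cells/well and left to adhere overnight. Cells were pre-incubated 1 h with inhibitor (10 μM), then exposed 2 h to inhibitor plus CPT-11 (0–100 μM). After washing, cells grew 4 days (~3 doublings) in drug-free medium and were counted. Runs were in triplicate, with survival compared to inhibitor-free controls. IC50 was taken from survival curves.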

[6] = Stability of the compound assessed as hydrolysis liberating phenol in aqueous solution at pH 7.4 after 5 mins; type: physicochemical; conditions: read-out: Activity
Method in brief: (§3)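 Compound at 200 μM in 50 mM Hepes pH 7.4, held 1, 5 or 20 min at rt or 37°C, with or without CE. Reactions were stopped with acetonitrile. Products were identified by reverse-phase HPLC with UV detection against phenol/thiophenol/aniline marker standards and no-enzyme samples.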

[7] = Stability of the compound assessed as hydrolysis liberating thiophenol in aqueous solution at pH 7.4 after 5 mins; type: physicochemical; design: scale not given: the % may be the effect or the level left; conditions: buffer, pH 7.4, 5 min; method in brief: as §3
Cocaine esterase [8] = target: T2, Cocaine esterase; assay: Inhibition of human intestinal carboxylesterase assessed as hydrolysis of CPT-11 after 5 mins by HPLC
[9] = target: T4, intestinal carboxylesterase (cocaine esterase) (Homo sapiens, UniProt O00748); assay: Inhibition of intestinal carboxylesterase in human U373MG cells using 4-methylumbelliferone acetate as substrate at 10 uM after 1 hrs pre-incubation by fluorimetry; type: cell-based, U-373MG ATCC; conditions: U373MG cells with intestinal carboxylesterase, probe 4-methylumbelliferone acetate
T4 sequence (O00748 whole entry): T2 sequence (O00748 whole entry)

U373 MG = assay: Reduction of CPT-11 induced cytotoxicity against human U373MG cells at 10 uM pre-incubated for 1 hr measured after 4 days in drug free medium by coulter counter; type: functional, cell-based; conditions: U-373MG ATCC
Method in brief: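 U373MG cells expressing hiCE were plated at 50,000 cells/well and left to adhere overnight. They got 1 h pre-incubation with 10 μM inhibitor, then 2 h with inhibitor plus CPT-11 (0–100 μM). Cells were washed, grown 4 days drug-free and Coulter-counted. Runs were in triplicate against no-inhibitor controls, and IC50 came from survival curves.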

| Structure (SMILES) | Ki (Liver carboxylesterase 1 [1]) [µM] | Ki (Cocaine esterase [2]) [µM] | Ki (Liver carboxylesterase 1 [3]) [µM] | Ki (Acetylcholinesterase) [µM] | Ki (Cholinesterase) [µM] | further results |
| --- | --- | --- | --- | --- | --- | --- |
| O=C(Nc1ccccc1)C(=O)Nc1ccccc1 | > 100 | > 100 | > 100 | > 100 | > 100 | – |
| CCc1c2c(nc3ccc(OC(=O)N4CCC(N5CCCCC5)CC4)cc13)-c1cc3c(c(=O)n1C2)COC(=O)[C@]3(O)CC | – | – | – | – | – | IC50 [4]: 3.6 µM |
| O=C(Cc1ccccc1)C(=O)Cc1ccccc1 | 3.08 | 21.6 | > 100 | > 100 | > 100 | – |
| O=C(C(=O)c1ccccc1)c1ccccc1 [BENZIL] | – | – | – | – | – | IC50 [5]: 22.9 µM; IC50 [4]: > 100 µM |
| CCCC(=O)C(=O)CCC | 8.06 | – | 17.8 | > 100 | > 100 | – |
| CCCCCCCC(=O)C(=O)CCCCCCC | 0.0076 | – | – | > 100 | > 100 | – |
| O=C(Cc1ccccc1)C(=O)C(Br)c1ccccc1 (stereo not given) | 2.63 | – | 3.68 | > 100 | > 100 | – |
| O=C(Oc1ccccc1)C(=O)Oc1ccccc1 [DIPHENYL ETHANEDIOAT] | > 100 | > 100 | > 100 | > 100 | > 100 | degraded at 5 min [6]: > 40% |
| CCCCCCCCC(=O)C(=O)CCCCCCCC | 0.00084 | – | – | > 100 | > 100 | – |
| CCCCCC(=O)C(=O)c1ccccc1 | 0.00665 | – | 0.11 | > 100 | > 100 | – |
| O=C(Sc1ccccc1)C(=O)Sc1ccccc1 | > 100 | > 100 | > 100 | > 100 | > 100 | Activity [7]: > 40% |
| O=C(C(=O)C(Br)c1ccccc1)C(Br)c1ccccc1 (stereo not given) | 0.107 | – | – | > 100 | > 100 | – |
| CCCCCCC(=O)C(=O)c1ccccc1 | 0.00219 | – | 0.0281 | > 100 | > 100 | IC50 [5]: 10.2 µM; IC50 [4]: > 100 µM |
| CCC(=O)C(=O)CC | > 100 | > 100 | > 100 | > 100 | > 100 | – |
| CCC(=O)C(=O)c1ccccc1 | 1.55 | 2.42 | 12.5 | > 100 | > 100 | Ki (Cocaine esterase [8]): 2.01 µM; inhibition at 1 h, 10 µM [9]: 70.3% |
| CCCC(=O)C(=O)c1ccccc1 | 0.102 | – | – | > 100 | > 100 | – |
| O=C(C(=O)C1CCCCC1)C1CCCCC1 | 0.005 | 0.072 | 0.027 | – | – | – |
| CCCCC(=O)C(=O)c1ccccc1 | 0.0261 | – | – | > 100 | > 100 | – |
| CCCCCC(=O)C(=O)CCCCC | 0.003 | – | – | > 100 | > 100 | – |
| CCCCC(=O)C(=O)CCCC | 0.0466 | – | – | > 100 | > 100 | – |
| CCCCCCC(=O)C(=O)CCCCCC | 0.0048 | – | – | > 100 | > 100 | IC50 [5]: 4 µM; Activity (U373 MG): inactive; IC50 [4]: > 100 µM |
